{"source": "paper PMC7340475", "about": "(Drug Design, Development and Therapy, 2020)", "key": {"α2A-AR [1]": {"biological_target": "T1, α2A-AR (Homo sapiens, UniProt P08913)", "T1 sequence (P08913 1-465)": "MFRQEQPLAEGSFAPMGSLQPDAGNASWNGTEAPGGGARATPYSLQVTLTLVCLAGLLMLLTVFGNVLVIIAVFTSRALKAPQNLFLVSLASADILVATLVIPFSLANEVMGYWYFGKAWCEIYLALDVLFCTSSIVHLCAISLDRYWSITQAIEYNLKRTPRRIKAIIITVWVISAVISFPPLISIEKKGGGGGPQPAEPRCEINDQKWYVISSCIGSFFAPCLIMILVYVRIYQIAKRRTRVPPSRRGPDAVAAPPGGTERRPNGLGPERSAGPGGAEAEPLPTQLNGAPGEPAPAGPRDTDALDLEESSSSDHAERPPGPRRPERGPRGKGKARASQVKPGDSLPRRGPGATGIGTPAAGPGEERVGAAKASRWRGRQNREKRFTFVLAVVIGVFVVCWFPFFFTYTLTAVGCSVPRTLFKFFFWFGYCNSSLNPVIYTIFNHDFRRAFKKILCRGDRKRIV", "assay": "cAMP-Glo assay, forskolin induced cAMP accumulation in transfected COS-7 cells", "format": "cell-based"}, "α2A-AR [2]": {"biological_target": "T1, α2A-AR", "assay": "Saturation binding assay of the radioligand", "conditions": "read-out: KD α2A-AR", "how_it_was_run": "(§1)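 Saturation binding used membranes from COS-7 cells transiently expressing each human α2-AR subtype. Membranes were incubated 1 h at room temperature with 0.1–10 nM [125I]-PIC in 50 mM Tris-HCl/120 mM sucrose. […] Reactions were stopped with PBS and filtered through GF/B. Radioactivity was counted and KD came from nonlinear regression.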"}, "α2C-AR": {"biological_target": "T2, α2C-AR (Homo sapiens, UniProt P18825)", "T2 sequence (P18825 1-462)": "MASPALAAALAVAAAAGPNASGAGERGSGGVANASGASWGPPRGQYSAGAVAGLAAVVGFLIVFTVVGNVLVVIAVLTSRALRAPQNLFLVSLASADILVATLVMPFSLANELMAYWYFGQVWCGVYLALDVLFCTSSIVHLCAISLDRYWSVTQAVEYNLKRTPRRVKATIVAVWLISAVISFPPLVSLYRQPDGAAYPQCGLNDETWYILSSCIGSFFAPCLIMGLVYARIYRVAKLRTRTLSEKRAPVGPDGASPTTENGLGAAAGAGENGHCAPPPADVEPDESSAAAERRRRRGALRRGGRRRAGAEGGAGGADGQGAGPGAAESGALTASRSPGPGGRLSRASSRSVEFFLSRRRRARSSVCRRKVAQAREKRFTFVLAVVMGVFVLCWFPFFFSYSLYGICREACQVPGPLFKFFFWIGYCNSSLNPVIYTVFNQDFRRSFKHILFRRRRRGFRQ", "assay": "Saturation binding assay of the radioligand", "conditions": "read-out: KD α2C-AR", "how_it_was_run": "as §1"}, "CHO cells": {"tested_on": "CHO cells", "conditions": "cited from earlier work"}}, "note": "Read-outs that look alike come from different tables or passages of the source.", "data": [{"smiles": "NC[C@H](O)c1ccc(O)c(O)c1", "note": "[norepinephrine]", "values": [{"measurement": "effect on cAMP production", "setting": "α2A-AR [1]; higher concentrations (10^−3-10^−7M)", "result": "stimulated the expression of cAMP"}, {"measurement": "effect on cAMP production", "setting": "α2A-AR [1]; lower concentrations (10^−10-10^−8M)", "result": "inhibited the production of cAMP"}]}, {"smiles": "Clc1cc(I)cc(Cl)c1NC1=NCCN1", "note": "[[^125I]-PIC, [^125I]-paraiodoclonidine]", "values": [{"measurement": "Kd", "setting": "α2A-AR [2]", "result": "0.209 ± 0.06", "unit": "nM"}, {"measurement": "Kd", "setting": "α2C-AR", "result": "0.802 ± 0.053", "unit": "nM"}]}, {"smiles": "CNC[C@H](O)c1ccc(O)c(O)c1", "note": "[epinephrine]", "values": [{"measurement": "effect on cAMP production", "setting": "CHO cells; from 10^−7 to 10^−6 M", "result": "increase"}, {"measurement": "effect on cAMP production", "setting": "CHO cells; from 10^−9 to 10^−8 M", "result": "inhibition"}]}, {"smiles": "Cc1ccc(N(CC2=NCCN2)c2cccc(O)c2)cc1", "note": "[phentolamine]", "values": [{"measurement": "effect on the production of cAMP, compound alone", "setting": "α2A-AR [1]; forskolin, no norepinephrine", "result": "did not have any effect"}]}]}
